In ChEMBL document CHEMBL2331392, “Antiviral phenolic compounds from Arundina gramnifolia” (J Nat Prod, 2013):
Values after ≈ are worked out from the molar mass of the structure shown.

Assays:
[1] = Cytotoxicity against human C8166 cells assessed as inhibition of cell viability after 3 days by MTT assay; type: cell-based
Summary of the method: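 C8166 cells tested with the MTT method. Cytotoxicity reported as CC50. Azidothymidine ran alongside as positive control.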

[2] = system: Human immunodeficiency virus 1; experiment: Antiviral activity against HIV-1 3B infected in human C8166 cells assessed as inhibition of syncytia formation after 3 days; type: functional, organism-based; conditions: Human immunodeficiency virus 1, 3B, C8166, 72 h
Tobacco mosaic virus [3] = experiment: Antiviral activity against TMV strain U1 infected in compound-pretreated Nicotiana glutinosa leaves assessed as inhibition of viral infection at 20 uM incubated with leaf for 6 hrs prior to viral inoculation; type: functional
Summary of the method: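 Protection assay with TMV U1 on tobacco leaves. Leaves were pretreated with compound at 20 μM for 6 h before virus inoculation. Compounds were dissolved in DMSO and diluted with water; a DMSO solution served as negative control and ningnanmycin as positive control. Inhibition rates are mean ± SD, n = 3.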

Tobacco mosaic virus [4] = experiment: Antiviral activity against TMV strain U1 infected in Nicotiana glutinosa leaves assessed as decrease in number of local leaf lesions at 20 uM incubated with virus for 30 mins prior to inoculation on leaves measured 3 to 4 days post-viral infection by half-leaf method; type: functional
Summary of the method: (§1)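 Half-leaf assay on N. glutinosa. TMV U1 was multiplied in N. tabacum cv. K326, purified, and set to 20 mg/mL by UV absorbance at 260 nm. Compounds were dissolved in DMSO and diluted with water. Virus and compound were mixed for 30 min and applied to the left leaf half; the right half got virus plus matched DMSO. Ningnanmycin served as positive control. Three leaf blades per compound. Inhibition % = (C−T)/C×100 from mean local lesion counts.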

[5] = Therapeutic index, ratio of CC50 for human C8166 cells to EC50 for HIV-1 3B infected in human C8166 cells; type: cell-based; conditions: C8166 cells (CC50) and HIV-1 3B infected C8166 cells (EC50)
Summary of the method: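 CC50 came from MTT cytotoxicity on C8166 cells. EC50 came from inhibition of HIV-1 cytopathic effect in C8166 cells. Azidothymidine was the positive control. The index is CC50 divided by EC50.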

Tobacco mosaic virus [6] = experiment: Antiviral activity against TMV strain U1 infected in Nicotiana glutinosa leaves assessed as decrease in number of local leaf lesions incubated with virus for 30 mins prior to inoculation on leaves measured 3 to 4 days post-viral infection by half-leaf method; type: functional, organism-based; summary of the method: as §1

Compound	CC50 at 72 h [1] [µg/mL]	EC50 [2] [µg/mL]	inhibition at 20 µM (Tobacco mosaic virus [3]) [%]	inhibition at 20 µM (Tobacco mosaic virus [4]) [%]	selectivity ratio [5]	IC50 (Tobacco mosaic virus [6]) [µM]
COc1cc(O)cc2c1-c1c(O)ccc(O)c1C2=O	105 (≈ 408 µM)	5.47 (≈ 21.2 µM)	16.7	17.4	19.3	98.3
COc1cc(O)cc2c1-c1c(O)cc(O)cc1C2=O	86.7 (≈ 336 µM)	2.73 (≈ 10.6 µM)	–	7.9	31.8	–
C/C=C/c1cc(OC)c(OC)cc1C(=O)c1cc(OC)c(OC)c(OC)c1 [GRAMNIPHENOL B]	134 (≈ 361 µM)	1.27 (≈ 3.41 µM)	–	–	106	–
COc1ccc(-c2cc3cc4c(cc3o2)OC(C)(C)C=C4)cc1 [GRAMNIPHENOL G]	88.7 (≈ 290 µM)	6.38 (≈ 20.8 µM)	36.1	32.1	13.9	57.7
CC1(C)C=Cc2cc3cc(-c4ccc(O)cc4)oc3cc2O1 [GRAMNIPHENOL F]	102 (≈ 351 µM)	5.22 (≈ 17.9 µM)	33.8	35.8	19.6	40.8
COc1ccc2c(c1)C=C[C@@H](c1ccc(O)c(C(=O)CCO)c1OC)O2 [GRAMNIPHENOL C]	145 (≈ 407 µM)	3.28 (≈ 9.2 µM)	56.3	48.2	44.3	20.8
C=C(C)[C@H](O)COc1cc(OC)c2c(c1)C(=O)c1cc(O)cc(O)c1-2 [GRAMNIPHENOL E]	> 200	1.58 (≈ 4.62 µM)	–	7.16	> 127	–
C=C(C)[C@H](O)COc1cc(OC)c2c(c1)C(=O)c1c(O)ccc(O)c1-2 [GRAMNIPHENOL D]	> 200	1.46 (≈ 4.26 µM)	11.4	13.3	> 137	129
Cc1cn([C@H]2C[C@H](N=[N+]=[N-])[C@@H](CO)O2)c(=O)[nH]c1=O [ZIDOVUDINE]	> 200	–	–	–	> 5880	–
COc1ccc(/C=C/Cc2ccc(O)c(OC)c2OC)cc1O [CANDENATENIN A]	145 (≈ 459 µM)	3.28 (≈ 10.4 µM)	24	21.2	44.3	70.6
CNCC(=O)N[C@@H](CO)C(=O)N[C@H]1[C@H](O)[C@@H](O)[C@H](n2ccc(N)nc2=O)O[C@@H]1C(N)=O [NINGNANMYCIN]	–	–	30	31.8	–	42.2
Oc1cc(O)cc(-c2cc3ccc(O)cc3o2)c1 [MORACIN M]	57.4 (≈ 237 µM)	4.59 (≈ 18.9 µM)	10.2	13.2	12.5	128
